This is an account of results in publication PMC3033481 (Journal of the American Chemical Society, 2011).

“Also recorded” adds a separate entry of the source.

In series [1] the test system is BrdU+ cells in the hippocampal dentate gyrus. The experiment in a line: In vivo neurogenesis. On the set-up: species or system C57BL/J6 mice. The note with it: for proneurogenic activity (BrdU+ cells in dentate gyrus), in words: 10 μM solution infused ICV, 12 μL/day, 7 days, live mice. In a few lines:
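Adult (12-week-old) wild-type C57BL/J6 mice, 4 per compound. Test compound solutions (10–0.01 μM) delivered by osmotic minipump into the left lateral ventricle at 12 μL/day for 7 days; the vehicle was artificial CSF. BrdU+ cells counted in SGZ/dentate gyrus of the contralateral hemisphere, every fifth 40 μm section, normalized to dentate volume. Mean ± SEM.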

Series [2] addresses histamine H2 receptor (Homo sapiens, UniProt P25021). As to the kind of experiment: Histamine H2 competition binding assay. The settings on record: for Histamine H2 binding (% displacement @ 10 μM): displacement of [125I]aminopotentidine (0.1 nM) with 10 μM drug. (In a radioligand displacement assay an active substance lowers the binding of a labelled ligand.)
Series [3] relates to neurogenesis in the dentate gyrus. The settings on record: rats, cited from earlier work.
The test system of series [4] is neurogenesis. The settings on record: cited from earlier work.
For series [5], the system named is dentate gyrus in mice deficient in the npas3 gene. The note with it: cited from earlier work.
The target of series [6] is hERG channel (Homo sapiens, UniProt Q12809).
Sequence of hERG channel (Q12809 whole entry): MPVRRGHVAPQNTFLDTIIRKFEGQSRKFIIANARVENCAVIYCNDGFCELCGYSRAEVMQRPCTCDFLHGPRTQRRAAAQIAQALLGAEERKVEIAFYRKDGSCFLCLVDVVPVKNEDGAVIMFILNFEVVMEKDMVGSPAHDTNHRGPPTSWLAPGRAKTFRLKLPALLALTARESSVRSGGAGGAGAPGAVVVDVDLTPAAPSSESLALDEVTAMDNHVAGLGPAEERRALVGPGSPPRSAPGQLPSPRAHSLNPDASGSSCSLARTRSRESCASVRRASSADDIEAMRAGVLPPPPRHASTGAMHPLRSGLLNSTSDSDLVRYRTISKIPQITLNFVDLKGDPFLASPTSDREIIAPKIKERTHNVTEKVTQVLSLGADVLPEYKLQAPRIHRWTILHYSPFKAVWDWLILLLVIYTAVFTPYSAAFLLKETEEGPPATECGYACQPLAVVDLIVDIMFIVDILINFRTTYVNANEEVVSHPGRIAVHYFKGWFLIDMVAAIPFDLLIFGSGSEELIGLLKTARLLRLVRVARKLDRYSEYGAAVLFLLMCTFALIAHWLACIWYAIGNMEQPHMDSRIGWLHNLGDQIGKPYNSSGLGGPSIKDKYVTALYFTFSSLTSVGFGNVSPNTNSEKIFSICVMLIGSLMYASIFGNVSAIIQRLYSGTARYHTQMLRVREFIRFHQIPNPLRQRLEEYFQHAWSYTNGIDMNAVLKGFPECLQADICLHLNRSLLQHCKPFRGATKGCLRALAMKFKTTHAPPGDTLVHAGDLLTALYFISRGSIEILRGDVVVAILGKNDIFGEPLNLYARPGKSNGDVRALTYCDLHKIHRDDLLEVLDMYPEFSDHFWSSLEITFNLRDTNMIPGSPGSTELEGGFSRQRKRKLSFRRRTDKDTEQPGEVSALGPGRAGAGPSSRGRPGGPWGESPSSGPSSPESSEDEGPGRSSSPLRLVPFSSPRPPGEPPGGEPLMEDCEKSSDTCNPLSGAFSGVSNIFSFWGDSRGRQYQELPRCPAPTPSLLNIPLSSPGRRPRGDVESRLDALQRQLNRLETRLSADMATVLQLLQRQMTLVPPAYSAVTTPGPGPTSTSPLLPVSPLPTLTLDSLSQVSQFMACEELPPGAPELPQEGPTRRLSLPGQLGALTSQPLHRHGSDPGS
The conditions of series [7]: mouse, in vivo, cited from earlier work.
In series [8] the test system is HeLa cells. The experiment in a line: Cell viability assay. It counts as cell-based.
Series [9] relates to neural precursor cells. The note with it: time-course experiments; cited from earlier work.
Series [10] concerns embryonic, weaning or adult mice. The settings on record: mouse, in vivo; cited from earlier work.
The test system of series [11] is mouse hepatocytes.
Series [12] relates to BrdU+ cells in the hippocampal dentate gyrus. The settings on record: cited from earlier work.
The test system of series [13] is human hepatocytes.

Sequence of histamine H2 receptor (P25021 whole entry): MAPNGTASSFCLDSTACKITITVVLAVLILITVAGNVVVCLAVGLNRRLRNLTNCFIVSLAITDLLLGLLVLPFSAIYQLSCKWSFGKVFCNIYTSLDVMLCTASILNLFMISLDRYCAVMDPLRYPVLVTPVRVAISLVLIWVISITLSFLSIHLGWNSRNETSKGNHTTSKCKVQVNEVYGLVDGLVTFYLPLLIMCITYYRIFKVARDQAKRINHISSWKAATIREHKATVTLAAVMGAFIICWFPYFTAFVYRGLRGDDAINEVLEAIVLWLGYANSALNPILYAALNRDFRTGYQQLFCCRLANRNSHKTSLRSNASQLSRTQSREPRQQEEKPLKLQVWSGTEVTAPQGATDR

Turning to `CCOc1ccc(NCC(O)Cn2c3ccc(Br)cc3c3cc(Br)ccc32)cc1` (centres unmarked) [Compound 4-OEt], in [1], the “proneurogenic activity (BrdU+ cells in dentate gyrus), in words” value (“proneurogenic activity” below) is “highly active”.

In the case of `Cc1ccc2c(c1)c1c(n2CCc2ccc(C)nc2)CCN(C)C1` [dimebon, reference compound], the “Histamine H2 binding (% displacement @ 10 μM)” value in series [2] was determined as 99 % displacement. In addition, the “proneurogenic activity” value in series [1] is “active in our neurogenesis assay, but substantially less so than P7C3”.

For `COc1ccc(NCC(F)Cn2c3ccc(Br)cc3c3cc(Br)ccc32)cc1` (centres unmarked) [Compound 54], the “proneurogenic activity” value in series [1] was “improved by fluorination”.

For `[N-]=[N+]=Nc1ccc(NCC(O)Cn2c3ccc(Br)cc3c3cc(Br)ccc32)cc1` (centres unmarked) [Compound 23], the “proneurogenic activity” value in series [1] is recorded as “highly active”.

In the case of `CCOc1cccc(NCC(O)Cn2c3ccc(Br)cc3c3cc(Br)ccc32)c1` (centres unmarked) [Compound 21], the “proneurogenic activity” value in [1] is “essentially abrogated activity”.

Take `OC(CNc1ccccc1)Cn1c2ccc(Cl)cc2c2cc(Cl)ccc21` (centres unmarked) [Compound 17]: the “proneurogenic activity” value in [1] is on record as “little activity”.

For the compound `[N-]=[N+]=Nc1cccc(NCC(O)Cn2c3ccc(Br)cc3c3cc(Br)ccc32)c1` (centres unmarked) [Compound 22], the “proneurogenic activity” value in [1] is “substantially decreased activity”.

Take `OC(CNc1ccccc1)Cn1c2ccc(Br)cc2c2cc(Br)ccc21` (centres unmarked) [Compound P7C3]: in series [3] (as a function of terminal aging), the cognitive capacity entry is reported as “preserved cognitive capacity”. In series [3] (terminal aging), the “neurogenesis in the dentate gyrus” value is “enhanced neurogenesis in the dentate gyrus” and the neuron cell death entry is reported as “impeded neuron cell death”. Further, in [4] (oral dose 1 mg/kg), the “neurogenesis activity, oral dose 1 mg/kg” value is “measurable activity”. In addition, in series [4] (oral dose of 5 mg/kg), the “neurogenesis activity, oral dose 5 mg/kg” value is reported as “maximal neurogenesis activity”. Further, the “structure and function of the dentate gyrus” value in series [5] was “repair the structure and function of the dentate gyrus”. In addition, the “hERG binding (% displacement @ 10 μM)” value in series [6] is 92 % displacement. In addition, in series [2] (10 μM drug), the “Histamine H2 binding, in words” value is “modest binding”. Also, in series [2], the “Histamine H2 binding (% displacement @ 10 μM)” value turned out to be 63 % displacement. In series [7] (po), the “AUC brain: AUC plasma ratio” value is recorded as 3.7. For the same compound, the “oral availability, in words” value in [7] is “orally available”. The 50% growth inhibitory concentration (GI50) in series [8] turned out to be 5.1 µM. The “proliferation of neural precursor cells” value in [9] is given as “does not stimulate proliferation”. Besides, the toxicity to mice entry in [10] is listed as “not toxic”. In addition, in series [11], the “Half life in cell culture, Mouse hepatocytes” value is greater than 4 h. In [12] (1 μM solution infused ICV, 12 μL/day for 7 days), the “neurogenesis activity, 1 μM solution” value is “maintains activity”. Moreover, in series [12] (10 μM ICV, 7 days, vehicle artificial CSF, similar number as FGF-2), the “number of BrdU+ cells relative to mice treated with vehicle alone” value is given as “approximately twice”. In addition, in series [13], the “Half life in cell culture, Human hepatocytes” value is greater than 4 h.

For the compound `OC(CNc1ccccc1)Cn1c2ccccc2c2ccccc21` (centres unmarked) [Compound 2], in series [1], the “proneurogenic activity” value is “did not appear active”.

Turning to `COc1ccc(NCC(O)Cn2c3ccc(Br)cc3c3cc(Br)ccc32)cc1` (centres unmarked) [Compound 8], the “proneurogenic activity” value in series [1] is recorded as “well tolerated; also recorded: highly active”.

Consider `FC(CNc1ccccc1)Cn1c2ccc(Br)cc2c2cc(Br)ccc21` (centres unmarked) [Compound 52], for which the “proneurogenic activity” value in series [1] was “gains little from fluorination”.

For the compound `OC(CNc1ccccc1)Cn1c2ccc(Cl)cc2c2cc(Cl)ccc21` (centres unmarked) [Compound 1], the “proneurogenic activity” value in series [1] is on record as “did not appear active”.

Regarding `COc1cccc(NCC(O)Cn2c3ccc(Br)cc3c3cc(Br)ccc32)c1` (centres unmarked) [Compound 7], in series [1], the “proneurogenic activity” value is given as “well tolerated; also recorded: little effect on activity”. For the same compound, the “difference in activity between the two enantiomers” value in series [1] (enantiomeric pairs tested, same enantiomer more active in all three cases) is listed as “significant difference in activity”.

The GI50 is the concentration at which growth is held to half of that of the control. A lower GI50 goes with more potent growth inhibition.
